Assay results gathered from unrelated publications.
Each line is one published result; the experiments were not run side by side.
IGF1R: Insulin-like growth factor 1 receptor (IGF1R, Homo sapiens, UniProt P08069)

C[C@@H](c1cccc(C#N)c1)n1cc(Cl)cc(C(N)=O)c1=N  remaining binding (IGF1R; cell-free assay; competition with immobilised ligand; 1 µM): 96%
Cc1cc(NC(=O)c2cccc3cc(-c4cccc5[nH]nc(N)c45)ccc23)ccc1F  activity vs control (Insulin-like growth factor 1 receptor, phosphorylated (IGF1R, Homo sapiens, UniProt P08069); enzyme activity; inhibitor; 0.1 µM): 100%
Nc1c(C(=O)NCc2ccc(C(=O)NCCCC3CCCCC3)cc2)cnn1-c1ccccc1  remaining binding (IGF1R; cell-free assay; competition with immobilised ligand; 0.1 µM): 98%
CCCS(=O)(=O)Nc1ccc(F)c(C(=O)c2c[nH]c3ncc(-c4ccc(Cl)cc4)cc23)c1F  inhibition (IGF1R; enzyme activity; inhibitor; 1 µM): < 10%
CNc1cccc2cc(C(=O)Nc3ccc(C(=O)O)cc3)c(=O)[nH]c12  inhibition (IGF1R; enzyme activity; inhibitor; 10 µM): 5.2%
CN(C(=O)c1ccccc1)c1cc(N(C)c2ccc3c(c2)CCc2ccc(C(=O)NCCN4CCOCC4)cc2C3=O)ccc1F  remaining binding (IGF1R; cell-free assay; competition with immobilised ligand; 1 µM): 90%
Cc1ccc(C(=O)Nc2ccc(CN3CCN(C)CC3)c(C(F)(F)F)c2)cc1C#Cc1cnc2cccnn12  remaining signal (IGF1R; cell-free assay; 23.5 nM): 84%
O=C(CSc1nc2nccnc2c(=O)n1CCc1ccccc1)Nc1nccs1  inhibition (IGF1R; enzyme activity; inhibitor; 10 µM): 12%
O=C1Nc2ccc(Cl)cc2C1=Cc1cc(Cl)c(O)c(Cl)c1  remaining signal (IGF1R; cell-free assay; 0.5 µM): 98.3%
Cc1ccc(C(=O)NCc2ccsc2)cc1C#Cc1cn(C(C)C)c2ncnc(N)c12  activity vs control (IGF1R; enzyme activity; inhibitor; 1 µM): 75%
CN(c1ncccc1CNc1nc(Nc2ccc3c(c2)CC(=O)N3)ncc1C(F)(F)F)S(C)(=O)=O  inhibition (IGF1R; enzyme activity; inhibitor; 1 µM): 97.6%
CNCc1ccc(-c2cc(-c3nc(-c4ccc(S(=O)(=O)C(C)C)cc4)cnc3N)on2)cc1  inhibition (IGF1R; enzyme activity; inhibitor; 0.4 µM): 0%
CN1CC(Oc2cnc(C#N)cc2-c2ccn3nc(NC(=O)C4CC4)cc3c2)C1  inhibition (IGF1R; enzyme activity; inhibitor; 1 µM): 9%
N#Cc1ccc(Nc2ccc3[nH]c(=O)[nH]c3c2)c(Cl)c1  remaining binding (IGF1R; cell-free assay; competition with immobilised ligand; 1 µM): 99%
COc1cc(/C=C/C(=O)CC(=O)/C=C/c2ccc(O)c(OC)c2)ccc1O  activity vs control (IGF1R; enzyme activity; inhibitor; 1 µM): 99%
CNC(=O)c1cc(Oc2ccc(NC(=O)Nc3ccc(Cl)c(C(F)(F)F)c3)cc2)ccn1  inhibition (IGF1R; enzyme activity; inhibitor; 0.3 µM): -3%
O=C(NCc1ncc(C(F)(F)F)cc1Cl)c1ccc2c(c1)C1(CCS(=O)(=O)CC1)[C@@H](C1CC1)N2S(=O)(=O)c1ccc(F)cc1  remaining binding (IGF1R; cell-free assay; competition with immobilised ligand; 1 µM): 88%
COc1ccc(Cl)cc1NC(=O)Nc1cc(C)nc2ccccc12  remaining signal (IGF1R; cell-free assay; 0.5 µM): 94.9%
COc1cc2ncnc(Nc3ccc(Oc4ccccc4)cc3C)c2cc1OC  inhibition (IGF1R; enzyme activity; inhibitor; 1 µM): 1%
CCS(=O)(=O)c1cc2cc(C[C@@](O)(CC(C)(C)c3ccc(F)cc3C(N)=O)C(F)(F)F)[nH]c2cn1  remaining binding (IGF1R; cell-free assay; competition with immobilised ligand; 1 µM): 100%
CCN(CC)CCNC(=O)c1c(C)[nH]c(/C=C2\C(=O)Nc3ccc(F)cc32)c1C  inhibition (IGF1R; enzyme activity; inhibitor; 0.3 µM): 4%
